Measurements from ChEMBL document CHEMBL5356993, “Novel pyrazolo[3,4-d]pyrimidine derivatives: design, synthesis, anticancer evaluation, VEGFR-2 inhibition, and antiangiogenic activity” (RSC Med Chem, 2023).
pIC50: −log10 of the molar value.

How the values were obtained:
OVCAR-5 = assay: Antiproliferative activity against human OVCAR-5 cells assessed as cell growth inhibition at 10 uM incubated for 48 hrs by SRB assay relative to control; type: functional; conditions: read-out: GI
Method in brief: (§1)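 Cells plated in 96-well plates at […] cells/well and preincubated 24 h at 37 °C, 5% CO2. Time-zero plates were TCA-fixed. Compound was diluted in medium with 50 µg/mL gentamicin and cells exposed for 48 h. Adherent cells fixed with 10% final TCA; suspension cells with 16% final TCA. Plates stained with 0.4% SRB in 1% acetic acid, dye solubilized in 10 mM Trizma, absorbance read at 515 nm. Percent growth calculated against time-zero and control.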

NCI-H322M = assay: Antiproliferative activity against human NCI-H322M cells assessed as cell growth inhibition at 10 uM incubated for 48 hrs by SRB assay relative to control; type: functional; conditions: read-out: GI
NCI-H460 = assay: Antiproliferative activity against human NCI-H460 cells assessed as cell growth inhibition at 10 uM incubated for 48 hrs by SRB assay relative to control; type: functional; conditions: read-out: GI
KM12 = assay: Antiproliferative activity against human KM12 cells assessed as cell growth inhibition at 10 uM incubated for 48 hrs by SRB assay relative to control; type: functional; conditions: read-out: GI; method in brief: as §1
SW-620 = assay: Antiproliferative activity against human SW620 cells assessed as cell growth inhibition at 10 uM incubated for 48 hrs by SRB assay relative to control; type: functional; conditions: read-out: GI
Method in brief: (§2)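 Cells pre-incubated 24 h at 37°C, 5% CO2, then exposed to compound (DMSO stock diluted in medium with 50 µg/mL gentamicin) for 48 h. Adherent cells fixed with cold TCA (final 10%, 60 min, 4°C); suspension cells fixed with 16% TCA final. Stained with 0.4% SRB in 1% acetic acid for 10 min, dye solubilized in 10 mM Trizma base, absorbance read at 515 nm. Growth calculated against time-zero and untreated control plates.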

SF-539 = assay: Antiproliferative activity against human SF-539 cells assessed as cell growth inhibition at 10 uM incubated for 48 hrs by SRB assay relative to control; type: functional; conditions: read-out: GI; method in brief: as §1
U-251 = assay: Antiproliferative activity against human U-251 cells assessed as cell growth inhibition at 10 uM incubated for 48 hrs by SRB assay relative to control; type: functional; conditions: read-out: GI; method in brief: as §2
MDA-MB-435 = assay: Antiproliferative activity against human MDA-MB-435 cells assessed as cell growth inhibition at 10 uM incubated for 48 hrs by SRB assay relative to control; type: functional; conditions: read-out: GI
SK-MEL-2 = assay: Antiproliferative activity against human SK-MEL-2 cells assessed as cell growth inhibition at 10 uM incubated for 48 hrs by SRB assay relative to control; type: functional; conditions: read-out: GI; method in brief: as §1
SK-MEL-5 = assay: Antiproliferative activity against human SK-MEL-5 cells assessed as cell growth inhibition at 10 uM incubated for 48 hrs by SRB assay relative to control; type: functional; conditions: read-out: GI; method in brief: as §1
UACC-257 = assay: Antiproliferative activity against human UACC-257 cells assessed as cell growth inhibition at 10 uM incubated for 48 hrs by SRB assay relative to control; type: functional; conditions: read-out: GI; method in brief: as §2
OVCAR-8 = assay: Antiproliferative activity against human OVCAR-8 cells assessed as cell growth inhibition at 10 uM incubated for 48 hrs by SRB assay relative to control; type: functional; conditions: read-out: GI
NCI/ADR-RES = assay: Antiproliferative activity against human NCI-ADR-RES cells assessed as cell growth inhibition at 10 uM incubated for 48 hrs by SRB assay relative to control; type: functional; conditions: read-out: GI
SK-OV-3 = assay: Antiproliferative activity against human SK-OV-3 cells assessed as cell growth inhibition at 10 uM incubated for 48 hrs by SRB assay relative to control; type: functional; conditions: read-out: GI; method in brief: as §1
RXF 393 = assay: Antiproliferative activity against human RXF 393 cells assessed as cell growth inhibition at 10 uM incubated for 48 hrs by SRB assay relative to control; type: functional; conditions: read-out: GI; method in brief: as §1
TK-10 = assay: Antiproliferative activity against human TK-10 cells assessed as cell growth inhibition at 10 uM incubated for 48 hrs by SRB assay relative to control; type: functional; conditions: read-out: GI; method in brief: as §2
BT-549 = assay: Antiproliferative activity against human BT-549 cells assessed as cell growth inhibition at 10 uM incubated for 48 hrs by SRB assay relative to control; type: functional; conditions: read-out: GI
T47D [1] = assay: Antiproliferative activity against human T47D cells assessed as cell growth inhibition at 10 uM incubated for 48 hrs by SRB assay relative to control; type: functional; conditions: read-out: GI; method in brief: as §2
NCI-H23 = assay: Antiproliferative activity against human NCI-H23 cells assessed as cell growth inhibition at 10 uM incubated for 48 hrs by SRB assay relative to control; type: functional; conditions: read-out: GI
NCI-H226 = assay: Antiproliferative activity against human NCI-H226 cells assessed as cell growth inhibition at 10 uM incubated for 48 hrs by SRB assay relative to control; type: functional; conditions: read-out: GI; method in brief: as §1
HOP-92 = assay: Antiproliferative activity against human HOP-92 cells assessed as cell growth inhibition at 10 uM incubated for 48 hrs by SRB assay relative to control; type: functional; conditions: read-out: GI; method in brief: as §1
EKVX = assay: Antiproliferative activity against human EKVX cells assessed as cell growth inhibition at 10 uM incubated for 48 hrs by SRB assay relative to control; type: functional; conditions: read-out: GI
A549 = assay: Antiproliferative activity against human A549 cells assessed as cell growth inhibition at 10 uM incubated for 48 hrs by SRB assay relative to control; type: functional; conditions: read-out: GI
RPMI-8226 = assay: Antiproliferative activity against human RPMI-8226 cells assessed as cell growth inhibition at 10 uM incubated for 48 hrs by SRB assay relative to control; type: functional; conditions: read-out: GI
K562 = assay: Antiproliferative activity against human K562 cells assessed as cell growth inhibition at 10 uM incubated for 48 hrs by SRB assay relative to control; type: functional; conditions: read-out: GI
[2] = Cytotoxicity against human MCF-10A cells assessed as cell growth inhibition incubated for 72 hrs by MTT assay
MDA-MB-468 [3] = assay: Cytotoxicity against human MDA-MB-468 cells assessed as cell growth inhibition incubated for 72 hrs by MTT assay; type: functional, cell-based; conditions: MDA-MB-468, 72 h
T47D [4] = assay: Cytotoxicity against human T47D cells assessed as cell growth inhibition incubated for 72 hrs by MTT assay; type: functional, cell-based
[5] = Selectivity index, ratio of IC50 for human MCF-10A cells to IC50 for human MDA-MB-468 cells; conditions: MCF-10A cells versus MDA-MB-468 cells
[6] = Selectivity index, ratio of IC50 for human MCF-10A cells to IC50 for human T47D cells; conditions: MCF-10A cells versus T47D cells
[7] = target: Vascular endothelial growth factor receptor 2 (Homo sapiens, UniProt P35968); assay: Inhibition of VEGFR-2 (unknown origin) incubated for 45 mins by Kinase-Glo Max assay
MDA-MB-468 [8] = assay: Induction of cell cycle arrest in human MDA-MB-468 cells assessed as fold increase in cell population at S phase at IC50 incubated for 24 hrs by RNase/PI staining based flow cytometry relative to control; type: functional
MDA-MB-468 [9] = assay: Induction of apoptosis in human MDA-MB-468 cells assessed as necrotic cells at IC50 incubated for 24 hrs by Annexin V/PI staining based flow cytometry (reference value: 1.59 %); type: functional
MDA-MB-468 [10] = assay: Induction of apoptosis in human MDA-MB-468 cells assessed as increase in caspase-3 level incubated for 2 hrs by ELISA (reference value: 2.109 ng/ml); type: functional

Sequence of Vascular endothelial growth factor receptor 2 (P35968 whole entry): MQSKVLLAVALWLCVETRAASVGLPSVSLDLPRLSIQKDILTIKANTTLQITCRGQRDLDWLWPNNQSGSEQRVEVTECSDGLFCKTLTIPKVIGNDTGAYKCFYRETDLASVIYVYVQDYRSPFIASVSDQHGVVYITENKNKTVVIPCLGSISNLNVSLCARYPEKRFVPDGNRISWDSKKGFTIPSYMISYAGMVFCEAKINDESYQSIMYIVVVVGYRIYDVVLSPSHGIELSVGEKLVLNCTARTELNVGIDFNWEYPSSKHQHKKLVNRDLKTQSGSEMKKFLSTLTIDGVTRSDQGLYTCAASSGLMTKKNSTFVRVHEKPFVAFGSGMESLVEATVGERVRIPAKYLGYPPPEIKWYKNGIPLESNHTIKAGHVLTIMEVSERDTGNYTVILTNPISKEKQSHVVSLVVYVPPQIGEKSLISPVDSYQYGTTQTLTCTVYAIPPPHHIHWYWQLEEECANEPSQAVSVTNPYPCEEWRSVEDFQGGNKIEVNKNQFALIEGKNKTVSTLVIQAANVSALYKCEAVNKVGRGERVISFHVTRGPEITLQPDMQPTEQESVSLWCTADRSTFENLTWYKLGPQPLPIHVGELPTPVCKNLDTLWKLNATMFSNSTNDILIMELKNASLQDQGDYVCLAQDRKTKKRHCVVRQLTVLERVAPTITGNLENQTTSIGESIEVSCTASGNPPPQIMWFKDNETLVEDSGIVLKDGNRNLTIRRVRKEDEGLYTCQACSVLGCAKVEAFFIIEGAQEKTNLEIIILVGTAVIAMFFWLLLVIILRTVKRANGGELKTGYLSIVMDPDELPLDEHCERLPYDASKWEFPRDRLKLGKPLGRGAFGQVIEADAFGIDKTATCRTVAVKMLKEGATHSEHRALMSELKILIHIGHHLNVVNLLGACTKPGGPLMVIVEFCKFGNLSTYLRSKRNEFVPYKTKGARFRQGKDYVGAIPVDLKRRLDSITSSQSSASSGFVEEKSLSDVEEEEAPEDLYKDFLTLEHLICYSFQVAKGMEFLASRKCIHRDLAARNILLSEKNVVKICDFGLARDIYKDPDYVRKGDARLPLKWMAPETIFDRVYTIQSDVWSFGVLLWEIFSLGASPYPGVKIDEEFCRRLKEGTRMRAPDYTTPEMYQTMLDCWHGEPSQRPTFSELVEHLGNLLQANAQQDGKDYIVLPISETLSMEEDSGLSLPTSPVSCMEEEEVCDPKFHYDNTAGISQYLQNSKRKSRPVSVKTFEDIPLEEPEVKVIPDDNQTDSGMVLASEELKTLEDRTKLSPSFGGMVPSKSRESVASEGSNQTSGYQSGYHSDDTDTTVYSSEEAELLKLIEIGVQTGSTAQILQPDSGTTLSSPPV

| Compound | inhibition of growth at 10 µM (OVCAR-5) | inhibition of growth at 10 µM (NCI-H322M) | inhibition of growth at 10 µM (NCI-H460) | inhibition of growth at 10 µM (KM12) | inhibition of growth at 10 µM (SW-620) | inhibition of growth at 10 µM (SF-539) | inhibition of growth at 10 µM (U-251) | inhibition of growth at 10 µM (MDA-MB-435) | inhibition of growth at 10 µM (SK-MEL-2) | inhibition of growth at 10 µM (SK-MEL-5) | inhibition of growth at 10 µM (UACC-257) | inhibition of growth at 10 µM (OVCAR-8) | inhibition of growth at 10 µM (NCI/ADR-RES) | inhibition of growth at 10 µM (SK-OV-3) | inhibition of growth at 10 µM (RXF 393) | inhibition of growth at 10 µM (TK-10) | inhibition of growth at 10 µM (BT-549) | inhibition of growth at 10 µM (T47D [1]) | inhibition of growth at 10 µM (NCI-H23) | inhibition of growth at 10 µM (NCI-H226) | other results |
| --- | --- | --- | --- | --- | --- | --- | --- | --- | --- | --- | --- | --- | --- | --- | --- | --- | --- | --- | --- | --- | --- |
| Cc1nc2c(cnn2-c2ccccc2)c(=O)n1-c1ccc(NC(=O)c2ccc(Cl)cc2)cc1 | < 15% | < 15% | 28.8% | 19.2% | 17.3% | < 15% | < 15% | 30.2% | 26.1% | 80.3% | 53.9% | 43.4% | 44.5% | < 15% | < 15% | 19.9% | 36% | 72.5% | 47.2% | 49.1% | inhibition of growth at 10 µM (HOP-92): 37.8%; inhibition of growth at 10 µM (EKVX): 68.5%; inhibition of growth at 10 µM (A549): 26.1%; inhibition of growth at 10 µM (RPMI-8226): 52.9%; inhibition of growth at 10 µM (K562): 61.3%; IC50 at 72 h [2]: 34.6 µM; pIC50 (MDA-MB-468 [3]): 4.97; pIC50 (T47D [4]): 4.70; selectivity ratio [5]: 3.24; selectivity ratio [6]: 1.72; pIC50 [7]: 6.70 |
| Cc1nc2c(cnn2-c2ccccc2)c(=O)n1-c1ccc(NC(=O)c2ccc(F)cc2)cc1 | < 15% | < 15% | 45.6% | 35.9% | 23.5% | < 15% | 18.9% | 46.2% | 22.1% | > 100% | 68.2% | 36.3% | 57.2% | < 15% | 20.9% | 29% | 54% | 82% | 49.8% | 43.8% | inhibition of growth at 10 µM (HOP-92): < 15%; inhibition of growth at 10 µM (EKVX): 69.8%; inhibition of growth at 10 µM (A549): 45%; inhibition of growth at 10 µM (RPMI-8226): 64.8%; inhibition of growth at 10 µM (K562): 72.8%; IC50 at 72 h [2]: 22.8 µM; pIC50 (MDA-MB-468 [3]): 5.48; pIC50 (T47D [4]): 5.32; selectivity ratio [5]: 6.81; selectivity ratio [6]: 4.75; pIC50 [7]: 7.20; fold change (FC) (MDA-MB-468 [8]): 1.53; Activity (MDA-MB-468 [9]): 4.94%; Activity (MDA-MB-468 [10]): 15.44 ng/mL |
| Cc1nc2c(cnn2-c2ccccc2)c(=O)n1-c1ccc(NC(=O)c2ccccc2)cc1 | < 15% | < 15% | 27.9% | 24.7% | < 15% | 19.8% | < 15% | 27.2% | < 15% | 76.2% | 46.9% | 38.4% | 30.4% | 19% | 18.9% | 18.6% | 39.1% | 72.4% | 45.5% | 44.7% | inhibition of growth at 10 µM (HOP-92): 29.2%; inhibition of growth at 10 µM (EKVX): 65.7%; inhibition of growth at 10 µM (A549): 28.9%; inhibition of growth at 10 µM (RPMI-8226): 43.6%; inhibition of growth at 10 µM (K562): 66.8%; IC50 at 72 h [2]: 55.5 µM; pIC50 (MDA-MB-468 [3]): 4.57; pIC50 (T47D [4]): 4.45; selectivity ratio [5]: 2.05; selectivity ratio [6]: 1.56; pIC50 [7]: 6.75 |
